{
  "source": "ChEMBL document CHEMBL5576109",
  "about": "“Hydantoin derivative dimers as broad-spectrum antimicrobial agents against ESKAPE pathogens with enhanced killing rate and stability” (RSC Med Chem, 2024)",
  "key": {"[1]": {"test_system": "Enterococcus faecalis", "assay": "Antibacterial activity against Enterococcus faecalis ATCC 29212 assessed as reduction bacterial growth after 16 hrs by TECAN SPARK microplate reader analysis", "type": "functional", "in_short": "(§1)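 Single colony grown overnight in 4 mL TSB at 37 °C, diluted 100-fold and grown to mid-log phase. Compounds 2-fold serially diluted in TSB and mixed 1:1 with bacteria in TSB (1 × 10^6 CFU/mL). Incubated 16 h at 37 °C, then A600 read. MIC taken as the lowest concentration giving complete growth inhibition.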"}, "[2]": {"test_system": "Klebsiella pneumoniae", "assay": "Antibacterial activity against Klebsiella pneumoniae ATCC 10031 assessed as reduction bacterial growth after 16 hrs by TECAN SPARK microplate reader analysis", "type": "functional", "in_short": "as §1"}, "[3]": {"test_system": "Staphylococcus aureus", "assay": "Antibacterial activity against Staphylococcus aureus ATCC 29213 assessed as inhibition of bacterial growth by measuring fold increase in MIC compound preincubated at 40 degree C for 1 hr followed by bacterial culture addition and measured after 16 to 18 hrs by TECAN SPARK microplate reader analysis", "type": "functional", "conditions": "time 16-18 hrs"}, "[4]": {"test_system": "Staphylococcus aureus", "assay": "Antibacterial activity against Staphylococcus aureus ATCC 29213 assessed as inhibition of bacterial growth by measuring fold increase in MIC measured after 16 to 18 hrs in presence of 10% FBS by TECAN SPARK microplate reader analysis", "type": "functional", "conditions": "time 16-18 hrs", "in_short": "(§2)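 Salt/serum stability. Exponential-phase bacteria incubated 16–18 h with compound in medium supplemented with 10 mM NaCl, 10 mM KCl, 10 mM MgCl2, 10% DMEM or 10% FBS. Stability judged from the change in MIC.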"}, "[5]": {"test_system": "Staphylococcus aureus", "assay": "Antibacterial activity against Staphylococcus aureus ATCC 29213 assessed as inhibition of bacterial growth by measuring fold increase in MIC measured after 16 to 18 hrs in presence of 10% DMEM by TECAN SPARK microplate reader analysis", "type": "functional", "conditions": "time 16-18 hrs", "in_short": "as §2"}, "[6]": {"test_system": "Staphylococcus aureus", "assay": "Bactericidal activity against Staphylococcus aureus ATCC 29213 assessed as reduction in colony forming units at 1 to 4 times of MIC by time-kill kinetics assay", "type": "functional, organism-based", "conditions": "time 15-120 min, TDE = time-dependent effect", "in_short": "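Bacteria grown at 37 °C to mid-log phase and diluted to 1 × 10^6 CFU/mL. […] Mixtures diluted 10^2–10^4-fold and plated on TSB agar; colonies counted after 20 h at 37 °C.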"}, "[7]": {"test_system": "Staphylococcus aureus", "assay": "Drug resistance, ratio of MIC for Staphylococcus aureus ATCC 29213 after 25 passages to MIC for Staphylococcus aureus ATCC 29213 after initial exposure", "type": "functional", "conditions": "time 16 hrs", "in_short": "(§3)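 Serial passage resistance selection: after each broth MIC determination, bacteria from the 1/2 MIC well were withdrawn and diluted to 1 × 10^6 CFU/mL for the next MIC measurement. Repeated for 25 passages; MIC after passage 25 compared with the initial MIC.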"}, "[8]": {"test_system": "Escherichia coli", "assay": "Drug resistance, ratio of MIC for Escherichia coli ATCC 25922 after 25 passages to MIC for Escherichia coli ATCC 25922 after initial exposure", "type": "functional", "in_short": "as §3"}},
  "data": [
    {"smiles": "CCCCCCN1C(=O)[C@H](CCCCNC(=N)N)N(Cc2ccc(-c3ccc(CN4C(=O)N(CCCCCC)C(=O)[C@@H]4CCCCNC(=N)N)cc3)cc2)C1=O", "values": [
      {"measurement": "MIC", "setting": "[1]", "result": 3.91, "unit": "µg/mL"},
      {"measurement": "MIC", "setting": "[2]", "result": 7.81, "unit": "µg/mL"},
      {"measurement": "fold change (FC)", "setting": "[3]", "result": 1},
      {"measurement": "fold change (FC)", "setting": "[4]", "result": 1},
      {"measurement": "fold change (FC)", "setting": "[5]", "result": 1},
      {"measurement": "Activity", "setting": "[6]", "result": "Tde"},
      {"measurement": "Ratio", "setting": "[7]", "result": "<=4"},
      {"measurement": "Ratio", "setting": "[8]", "result": "<=4"}
    ]}
  ]
}
